Key:
NCI 60 cell line panel = conditions: read-out: average GI50; average value in the NCI 60 cell line panel; cited from earlier work
[1] = Stability of BI-94 in rat plasma; assay type: in vitro ADME; conditions: immediately after spiking (data not shown)
[2] = GSH and NAC adduct formation in spiked mouse plasma; assay type: in vitro ADME
In short: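 Freshly collected blank mouse blood/plasma and frozen plasma spiked at 10 μg/mL and held 5 and 20 min at room temperature. One frozen-plasma set was fortified with 9.8 μM GSH before spiking. Samples extracted with four volumes MeOH and spun at 16 000 × g for 10 min. Supernatant was mixed 1:1 with 20% methanol in 7.5 mM ammonium formate (pH 2.5). GSH/NAC adducts quantified by negative-mode LC-MS/MS MRM.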

[3] = Stability / recovery of BI-94 in mouse plasma; assay type: in vitro ADME
In short: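 Mouse plasma (stored −80°C) spiked at 10 μg/mL, room temperature: undiluted, or diluted with one or nine volumes of water or 7.5 mM ammonium formate (pH 2.5). At 1, 20 and 60 min, extracted with four volumes MeOH and spun 16 000 × g for 10 min. Supernatant mixed 1:1 with 20% methanol in formate buffer. Post-extracted plasma was spiked after MeOH extraction. Analysed by LC-MS/MS, m/z 319.1→179.8; % recovery.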

[4] = Stability of BI-94 in human plasma; assay type: in vitro ADME; conditions: immediately after spiking (data not shown)
[5] = NAC adduct formation in solution; assay type: in vitro ADME; conditions: deionized water, 30 min, direct MS; adducts of fragments of NAC and BI-94
In short: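 For structural identification, test compound (final 10 μg/mL) incubated 30 min in water with GSH or NAC, then analysed by direct LC-MS/MS and MS/MS. NAC adducts were screened by EMS-IDA-EPI (positive and negative ESI) only. GSH adducts were also screened by negative-mode precursor ion scans (m/z 254, 272) and by isotopic filtering with 1:1 GSH:[13C2,15N]-GSH.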

[6] = Stability of BI-94 in solution; assay type: physicochemical; conditions: for stability in solution: 10 μg/mL, up to 60 min
Balb/c mice = experiment: GSH and NAC adduct formation in vivo after intravenous dose to mice
[7] = Stability of BI-94 in monkey plasma; assay type: in vitro ADME; conditions: immediately after spiking (data not shown)
[8] = GSH adduct formation in solution; assay type: in vitro ADME
[9] = target: human serum albumin (HSA)-T3 peptide (Homo sapiens, UniProt P02768); experiment: HSA-T3 peptide adduct formation in solution; assay type: in vitro ADME; conditions: deionized water, 30 min; MS/MS mass shifts +164 (A1) and +273 (A2)
Sequence of human serum albumin (HSA)-T3 peptide (P02768 45-65 limits assumed): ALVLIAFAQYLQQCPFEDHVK

[10] = water, after 60 min of incubation

Structure (SMILES): O=[N+]([O-])c1ccc(S(=O)(=O)Cc2ccccc2)c2nonc12 [BI-94, 4-(benzylsulfonyl)-7-(hydroxy(oxido)amino)-2,1,3-benzoxadiazole]
- GI50 (NCI 60 cell line panel): 22.9 µM
- recovery from plasma [1]: < 1%
- GSH adducts (A1 and A2) and NAC adduct (A1) in spiked plasma ([2]; blank plasma freshly collected from mice, 10 μg/mL): detected
- GSH and NAC adducts in spiked plasma ([2]; frozen blank mouse plasma): none of the adducts
- recovery from post-extracted plasma ([3]; blank plasma pre-treated with MeOH and formate buffer, after 60-min incubation): 100%
- recovery from mouse plasma ([3]; immediately after spiking, plasma diluted with one or nine volumes of H2O): below detection limit
- recovery from mouse plasma ([3]; immediately after spiking, undiluted mouse plasma, 10 μg/mL): below detection limit
- recovery from mouse plasma ([3]; nine volume dilution with 7.5 mM NH4-formate buffer (pH 2.5)): completely recovered
- recovery from mouse plasma ([3]; one volume dilution with 7.5 mM NH4-formate buffer (pH 2.5), 60 min of incubation): 10%
- recovery from mouse plasma ([3]; one volume dilution with 7.5 mM NH4-formate buffer (pH 2.5), immediate): 62%
- recovery from post-extracted plasma ([3]; plasma pretreated with MeOH, after 60-min incubation): 20%
- recovery from post-extracted plasma ([3]; plasma pretreated with MeOH, immediately after spiking): 100%
- recovery from plasma [4]: < 1%
- NAC adducts detected [5]: three NAC adducts
- stability in the autosampler ([6]; 48 h in 50 % methanol in H2O reconstitution solution (data not shown)): stable
- stability in solution ([6]; NaOH or various buffers at pHs 7–9, room temperature): not stable
- stability in solution ([6]; water and various buffers at pHs 2.5–5, room temperature): stable
- time within which all three mice died after BI-94 administration (Balb/c mice; 10 mg/kg intravenous dose, male Balb/c mice (n = 3)): ≤ 2 h
- BI-94 adducts with GSH (A1 and A2) and NAC (A1 and A2) in plasma in vivo (Balb/c mice; plasma 5 and 60 min after 10 mg/kg intravenous dose to mice): detected
- recovery from plasma [7]: < 1%
- BI-94 depleted on incubation with GSH ([8]; NH4-formate buffer of pH 2.5, over 1 h): 14%
- decrease in BI-94 peak area on incubation with GSH ([8]; PBS, within 5 min of incubation): 94.5%
- GSH adducts detected ([8]; deionized water, 30 min, direct MS, adducts with a fragment of BI-94): two adducts
- decrease in BI-94 peak area on incubation with GSH [8, 10]: 64%
- increase in peak area of A1 and A2 GSH adducts [8, 10]: 6 fold
- adduct formation with HSA-T3 peptide, site [9]: forms adducts with albumin at the Cys34 position

From article PMC4553108 (Xenobiotica; the fate of foreign compounds in biological …, 2015)
